Data from ChEMBL document CHEMBL1126205, “Novel spirosuccinimides with incorporated isoindolone and benzisothiazole 1,1-dioxide moieties as aldose reductase inhibitors and antihyperglycemic agents” (1992).
The source made the active and inactive calls. The rule behind the calls is not given here.

How the values were obtained:
Mus musculus = test: Antihyperglycemic activity measured as percent decrease in mice plasma glucose at 100 mg/Kg/day; assay type: functional
Procedure, shortened: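 Male db/db (C57BL/KsJ) mice, 4–6 per group, dosed at 100 mg/kg per day. Plasma glucose of the drug-treated group is expressed as percent decrease relative to a vehicle-treated control group. Values are mean ± SE, with p < 0.05 marked.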

[1] = biological target: Aldo-keto reductase family 1 member B1 (Bos taurus) (UniProt P16116); test: In vitro aldose reductase inhibitory activity measured by NADPH-dependent inhibition of glyceraldehyde reduction in a partially purified bovine lens preparation at 10E-6 M
Procedure, shortened: (§1)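 Aldose reductase partially purified from bovine lens. Inhibition of NADPH-dependent glyceraldehyde reduction is measured at the single stated concentration and reported as percent inhibition, the mean of two determinations.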

[2] = biological target: Aldo-keto reductase family 1 member B1 (Bos taurus) (UniProt P16116); test: NADPH-dependent inhibition of glyceraldehyde reduction by partially purified aldose reductase from bovine lens at 10e-5 M
Procedure, shortened: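 Partially purified aldose reductase from bovine lens. Inhibition of NADPH-dependent glyceraldehyde reduction was measured at a single test concentration. Values are % inhibition of enzymatic activity, mean of two determinations.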

Rattus norvegicus [3] = test: In vivo galactitol inhibitory activity measured by its ability to inhibit galactitol accumulation in diaphragm at 10 mg/Kg/day; assay type: functional
Procedure, shortened: (§2)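 Rats (n = 6) fed 20% galactose for 4 days, with compound given in the diet at the stated mg/kg per day. Galactitol accumulation in lens, sciatic nerve or diaphragm is scored as percent inhibition versus the non-treated group, as means of 3–8 drug-treated tissue samples. Dunnett's multiple comparison test applies; NS means p > 0.05.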

[4] = biological target: Aldo-keto reductase family 1 member B1 (Bos taurus) (UniProt P16116); test: In vitro aldose reductase inhibitory activity measured by NADPH-dependent inhibition of glyceraldehyde reduction in a partially purified bovine lens preparation at 10E-7 M; procedure, shortened: as §1
Rattus norvegicus [5] = test: In vivo galactitol inhibitory activity measured by its ability to inhibit galactitol accumulation in lens at 10 mg/Kg/day; assay type: functional; settings: Lens of camera-type eye; procedure, shortened: as §2
Rattus norvegicus [6] = test: In vivo galactitol inhibitory activity measured by its ability to inhibit galactitol accumulation in sciatic nerve at 10 mg/Kg/day; assay type: functional; settings: Rattus norvegicus, Sciatic nerve
Procedure, shortened: (§3)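 Rats (n = 6) fed 20% galactose for 4 days, with compound given in the diet at the stated daily dose. Galactitol accumulation was measured in lens, sciatic nerve and diaphragm, and % inhibition was taken versus the nontreated group. Means are from three to eight drug-treated tissue samples. Dunnett's multiple comparison test was applied, with p > 0.05 reported as not significant.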

Rattus norvegicus [7] = test: In vivo galactitol inhibitory activity measured by its ability to inhibit galactitol accumulation in sciatic nerve at 6 mg/Kg/day; NS=Not significant (% Inhibition); assay type: functional, organism-based; procedure, shortened: as §3
Rattus norvegicus [8] = test: In vivo galactitol inhibitory activity measured by its ability to inhibit galactitol accumulation in diaphragm at 6 mg/Kg/day; assay type: functional; procedure, shortened: as §2
Rattus norvegicus [9] = test: In vivo galactitol inhibitory activity measured by its ability to inhibit galactitol accumulation in lens at 6 mg/Kg/day; NS=Not significant (% Inhibition); assay type: functional, organism-based; settings: Lens of camera-type eye; procedure, shortened: as §2
Rattus norvegicus [10] = test: In vivo galactitol inhibitory activity measured by its ability to inhibit galactitol accumulation in lens at 10 mg/Kg/day; NS=Not significant (% Inhibition); assay type: functional; settings: Lens of camera-type eye; procedure, shortened: as §2
Rattus norvegicus [11] = test: In vivo galactitol inhibitory activity measured by its ability to inhibit galactitol accumulation in sciatic nerve at 3 mg/Kg/day; NS=Not significant (% Inhibition); assay type: functional, organism-based; procedure, shortened: as §3
Rattus norvegicus [12] = test: In vivo galactitol inhibitory activity measured by its ability to inhibit galactitol accumulation in lens at 3 mg/Kg/day; NS=Not significant (% Inhibition); assay type: functional, organism-based; settings: Lens of camera-type eye; procedure, shortened: as §2
Rattus norvegicus [13] = test: In vivo galactitol inhibitory activity measured by its ability to inhibit galactitol accumulation in diaphragm at 3 mg/Kg/day; NS=Not significant (% Inhibition); assay type: functional, organism-based; procedure, shortened: as §2
Rattus norvegicus [14] = test: In vivo galactitol inhibitory activity measured by its ability to inhibit galactitol accumulation in sciatic nerve at 10 mg/Kg/day; NS=Not significant (% Inhibition); assay type: functional, organism-based; procedure, shortened: as §3

| SMILES | Decrease (Mus musculus) [%] | inhibition [1] [%] | also measured |
| --- | --- | --- | --- |
| O=C1CC2(C(=O)N1)c1ccccc1S(=O)(=O)N2Cc1ccc(-c2ccccc2)cc1 (stereo unspecified) | <15 | 15 | inhibition [2]: 54% |
| O=C1CC2(C(=O)N1)c1ccccc1S(=O)(=O)N2Cc1ccc(Br)cc1 (stereo unspecified) | 37 | – | – |
| O=C1CC2(C(=O)N1)c1ccccc1S(=O)(=O)N2Cc1ccc(F)cc1 (stereo unspecified) | <15 | – | – |
| Nc1ccc(CN2C3(CC(=O)NC3=O)c3ccccc3S2(=O)=O)cc1 (stereo unspecified) | <15 | – | – |
| O=C1CC2(C(=O)N1)c1ccccc1S(=O)(=O)N2Cc1ccc(I)cc1 (stereo unspecified) | <15 | – | – |
| O=C1CC2(C(=O)N1)c1ccccc1S(=O)(=O)N2Cc1cccc(Br)c1 (stereo unspecified) | <15 | – | – |
| Cc1cc(Br)ccc1CN1C2(CC(=O)NC2=O)c2ccccc2S1(=O)=O (stereo unspecified) | <15 | – | – |
| O=C1CC2(C(=O)N1)c1ccccc1S(=O)(=O)N2Cc1ccccc1F (stereo unspecified) | <15 | – | – |
| CN1C(=O)c2cc3ccccc3cc2C12CC(=O)NC2=O (stereo unspecified) | <15 | 82 | inhibition in vivo at 10 mg/kg/day (Rattus norvegicus [3]): 59%; inhibition [4]: 37%; inhibition in vivo at 10 mg/kg/day (Rattus norvegicus [5]): 14%; inhibition in vivo at 10 mg/kg/day (Rattus norvegicus [6]): 47% |
| O=C1CC2(C(=O)N1)c1ccccc1S(=O)(=O)N2c1ccc(Br)cc1 (stereo unspecified) | <15 | – | inhibition [2]: 0% |
| O=C1CC2(C(=O)N1)c1ccccc1S(=O)(=O)N2Cc1ccccc1 (stereo unspecified) | <15 | 0 | inhibition [2]: 45% |
| CC(=O)Nc1ccc(CN2C3(CC(=O)NC3=O)c3ccccc3S2(=O)=O)cc1 (stereo unspecified) | <15 | – | – |
| O=C1CC2(C(=O)N1)c1ccccc1C(=O)N2Cc1ccccc1 (stereo unspecified) | 22 | – | – |
| CCN1C2(CC(=O)NC2=O)c2ccccc2S1(=O)=O (stereo unspecified) | <15 | – | – |
| O=C1CC2(C(=O)N1)c1ccccc1S(=O)(=O)N2Cc1ccc(C(F)(F)F)cc1 (stereo unspecified) | <15 | 0 | inhibition [2]: 34% |
| O=C1CC2(C(=O)N1)c1ccccc1S(=O)(=O)N2CCc1ccc(Br)cc1 (stereo unspecified) | 25 | – | inhibition [2]: 0% |
| O=C1CC2(C(=O)N1)c1ccccc1S(=O)(=O)N2Cc1c(F)c(F)c(F)c(F)c1F (stereo unspecified) | <15 | – | – |
| Cc1oc(-c2ccccc2)nc1CCOc1ccc(N2C3(CC(=O)NC3=O)c3ccccc3S2(=O)=O)cc1 (stereo unspecified) | <15 | – | – |
| CSc1ccc(CN2C3(CC(=O)NC3=O)c3ccccc3S2(=O)=O)cc1 (stereo unspecified) | <15 | – | – |
| O=C1CC2(C(=O)N1)c1ccccc1C(=O)N2Cc1cccc(Br)c1 (stereo unspecified) | <15 | – | – |
| O=C1CC2(C(=O)N1)c1ccccc1S(=O)(=O)N2Cc1ccc([N+](=O)[O-])cc1 (stereo unspecified) | <15 | 0 | inhibition [2]: 37% |
| O=C1CC2(C(=O)N1)c1ccccc1S(=O)(=O)N2CCCCc1ccc(Cl)cc1 (stereo unspecified) | 20 | – | – |
| CN1C(=O)c2ccc(Cl)cc2C12CC(=O)NC2=O (single isomer, unassigned; (+)) | – | 82 | inhibition [4]: 39% |
| O=C1CC2(C(=O)N1)c1ccccc1S(=O)(=O)N2Cc1ccc2ccccc2c1 (stereo unspecified) | <15 | 20 | inhibition [2]: 57% |

| SMILES | Decrease (Mus musculus) [%] | inhibition [1] [%] | also measured |
| --- | --- | --- | --- |
| O=C1CC2(C(=O)N1)c1ccccc1C(=O)N2Cc1ccc(Br)cc1 (stereo unspecified) | <15 | – | – |
| CN1C(=O)c2cc(Br)ccc2C12CC(=O)NC2=O (stereo unspecified) | <15 | 71 | inhibition (Rattus norvegicus [7]): inactive; inhibition in vivo at 10 mg/kg/day (Rattus norvegicus [3]): 39%; inhibition in vivo at 6 mg/kg/day (Rattus norvegicus [8]): 27%; inhibition (Rattus norvegicus [9]): inactive; inhibition [4]: 27%; inhibition (Rattus norvegicus [10]): inactive; inhibition (Rattus norvegicus [11]): inactive; inhibition (Rattus norvegicus [12]): inactive; inhibition (Rattus norvegicus [13]): inactive; inhibition (Rattus norvegicus [14]): inactive |
| Cc1oc(-c2ccccc2)nc1CCN1C2(CC(=O)NC2=O)c2ccccc2S1(=O)=O (stereo unspecified) | <15 | – | – |
| O=C1CC2(C(=O)N1)c1ccccc1S(=O)(=O)N2Cc1ccc2ccccc2c1Br (stereo unspecified) | <15 | 25 | inhibition [2]: 59% |
| CN1C(=O)c2ccc(Cl)cc2C12CC(=O)NC2=O (stereo in doubt; 32) | – | 80 | inhibition (Rattus norvegicus [9]): inactive; inhibition [4]: 37% |
| CCCCN1C(=O)c2ccccc2C12CC(=O)NC2=O (stereo unspecified) | <15 | 0 | – |
| CN1C(=O)c2ccc([N+](=O)[O-])cc2C12CC(=O)NC2=O (stereo unspecified) | <15 | 77 | inhibition [4]: 32%; inhibition (Rattus norvegicus [11]): inactive; inhibition (Rattus norvegicus [12]): inactive; inhibition (Rattus norvegicus [13]): inactive |
| O=C(O)CN1C2(CC(=O)NC2=O)c2ccccc2S1(=O)=O (stereo unspecified) | – | – | inhibition [2]: 0% |
| COc1ccc2c(c1)C(=O)N(C)C21CC(=O)NC1=O (stereo unspecified) | <15 | 56 | inhibition (Rattus norvegicus [11]): inactive; inhibition (Rattus norvegicus [12]): inactive; inhibition (Rattus norvegicus [13]): inactive |
| O=C1CC2(C(=O)N1)c1ccccc1S(=O)(=O)N2Cc1ccc(Cl)cc1Cl (stereo unspecified) | 19 | – | – |
| CN1C2(CC(=O)NC2=O)c2ccccc2S1(=O)=O (stereo unspecified) | <15 | 0 | inhibition [2]: 40% |
| CSc1ccc2c(c1)C(=O)N(C)C21CC(=O)NC1=O (stereo unspecified) | <15 | 60 | inhibition (Rattus norvegicus [11]): inactive; inhibition (Rattus norvegicus [12]): inactive; inhibition (Rattus norvegicus [13]): inactive |
| O=C1CC2(C(=O)N1)C(=O)N(Cc1ccc(Br)cc1F)c1c(Cl)cccc12 (stereo unspecified) | <15 | 92 | inhibition in vivo at 10 mg/kg/day (Rattus norvegicus [3]): 84%; inhibition [4]: 83%; inhibition in vivo at 10 mg/kg/day (Rattus norvegicus [5]): 36%; inhibition in vivo at 10 mg/kg/day (Rattus norvegicus [6]): 86% |
| Cc1oc(-c2ccccc2)nc1CCOc1ccc(CN2C3(CC(=O)NC3=O)c3ccccc3S2(=O)=O)cc1 (stereo unspecified) | <15 | – | – |
| CC(C)(C)c1ccc(CN2C(=O)c3ccccc3C23CC(=O)NC3=O)cc1 (stereo unspecified) | <15 | – | – |
| CCC(CC)N1C2(CC(=O)NC2=O)c2ccccc2S1(=O)=O (stereo unspecified) | 31 | – | – |
| Cc1cc(CN2C3(CC(=O)NC3=O)c3ccccc3S2(=O)=O)ccc1Br (stereo unspecified) | <15 | – | – |
| CCCCN1C2(CC(=O)NC2=O)c2ccccc2S1(=O)=O (stereo unspecified) | <15 | – | – |
| O=C1CC2(C(=O)N1)c1ccccc1S(=O)(=O)N2Cc1ccc(Br)cc1F (stereo unspecified) | 48 | 0 | inhibition [2]: 52% |
| O=C1CC2(C(=O)N1)c1ccccc1C(=O)N2Cc1c(F)cccc1Cl (stereo unspecified) | <15 | – | – |
| O=C1CC2(C(=O)N1)c1ccccc1S(=O)(=O)N2Cc1ccc(Oc2ccccc2)cc1 (stereo unspecified) | <15 | 24 | inhibition [2]: 67% |
| CCCCCc1ccc(CN2C(=O)c3ccccc3C23CC(=O)NC3=O)cc1 (stereo unspecified) | <15 | – | – |
| O=C1CC2(C(=O)N1)c1ccccc1C(=O)N2Cc1ccc(I)cc1 (stereo unspecified) | <15 | – | – |
| O=C1CC2(C(=O)N1)c1ccccc1S(=O)(=O)N2Cc1ccc(Br)cc1Cl (stereo unspecified) | <15 | – | – |
